Measured values: PubChem BioAssay
Activity calls are given as the source filed them.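 How the source made its calls, unless noted: active means current rise at least 3 SD above the untreated control mean in each of two repeat wells; inactive means the rest.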

molecular target: Potassium voltage-gated channel subfamily KQT member 2 (Rattus norvegicus) (UniProt O88943); assay: KCNQ2 thallium flux enhancement – KCNQ2-CHO-K1 cells, selectivity assay for KCNQ1 potentiator project (AID 493009;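 active means mean duplicate potentiation above the buffer control mean plus 5 SD of buffer wells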;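 further: assay conditions were tuned for KCNQ1 rather than KCNQ2 modulators; signal is max minus min fluorescence divided by baseline after thallium stimulus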); conditions: FluxOR thallium flux fluorescence, at 10 µM; hits give high values, scaled: buffer 0, activator control 100
Sequence (O88943 whole entry, looked up): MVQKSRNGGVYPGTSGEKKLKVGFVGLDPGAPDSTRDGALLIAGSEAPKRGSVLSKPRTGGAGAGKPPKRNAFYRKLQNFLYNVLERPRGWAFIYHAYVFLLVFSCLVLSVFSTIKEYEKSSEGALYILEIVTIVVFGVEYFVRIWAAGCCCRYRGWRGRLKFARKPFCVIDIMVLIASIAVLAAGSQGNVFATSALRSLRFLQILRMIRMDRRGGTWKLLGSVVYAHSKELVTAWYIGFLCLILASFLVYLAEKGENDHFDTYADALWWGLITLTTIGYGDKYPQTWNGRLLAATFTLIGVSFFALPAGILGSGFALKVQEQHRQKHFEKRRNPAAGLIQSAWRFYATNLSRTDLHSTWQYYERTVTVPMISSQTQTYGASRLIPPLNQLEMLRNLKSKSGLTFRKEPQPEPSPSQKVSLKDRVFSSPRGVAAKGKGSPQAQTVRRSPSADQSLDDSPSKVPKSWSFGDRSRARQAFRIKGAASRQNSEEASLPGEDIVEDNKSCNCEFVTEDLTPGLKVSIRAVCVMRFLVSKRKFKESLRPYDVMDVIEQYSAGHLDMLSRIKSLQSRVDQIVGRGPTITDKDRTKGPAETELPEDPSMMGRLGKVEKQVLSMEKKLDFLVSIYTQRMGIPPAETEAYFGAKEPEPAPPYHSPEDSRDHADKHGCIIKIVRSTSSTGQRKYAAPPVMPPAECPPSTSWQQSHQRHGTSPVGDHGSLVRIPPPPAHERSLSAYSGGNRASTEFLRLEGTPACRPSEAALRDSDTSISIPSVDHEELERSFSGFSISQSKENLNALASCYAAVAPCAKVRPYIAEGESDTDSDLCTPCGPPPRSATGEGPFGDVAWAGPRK

Structure (SMILES) | outcome | potentiation
COc1ccc(C(=O)CC(=O)C(=O)Nc2ccc(C)c(Cl)c2)cc1 | inactive | –
O=C(NC(=S)Nc1ccc(N2CCCCC2)c(Cl)c1)c1cccs1 | – | 232% (active)
CCCn1c(SCC(=O)Nc2ccccc2C(=O)OC)nc2c1c(=O)n(C)c(=O)n2C | inactive | –
COc1ccc(CCN(C)C(=O)CSc2nnc(-c3ccco3)o2)cc1OC | inactive | –
Cc1c(-c2nc(-c3ccncc3)no2)cccc1[N+](=O)[O-] | inactive | –

molecular target: Potassium voltage-gated channel subfamily KQT member 1 (Homo sapiens) (UniProt P51787); assay: KCNQ1 activators by electrophysiology – IonWorks patch clamp, KCNQ1-CHO cells, orthogonal assay for KCNQ1 potentiator project, confirmation (AID 493184); conditions: automated patch clamp current, at 10 µM; hits give high values
Sequence (P51787 whole entry, looked up): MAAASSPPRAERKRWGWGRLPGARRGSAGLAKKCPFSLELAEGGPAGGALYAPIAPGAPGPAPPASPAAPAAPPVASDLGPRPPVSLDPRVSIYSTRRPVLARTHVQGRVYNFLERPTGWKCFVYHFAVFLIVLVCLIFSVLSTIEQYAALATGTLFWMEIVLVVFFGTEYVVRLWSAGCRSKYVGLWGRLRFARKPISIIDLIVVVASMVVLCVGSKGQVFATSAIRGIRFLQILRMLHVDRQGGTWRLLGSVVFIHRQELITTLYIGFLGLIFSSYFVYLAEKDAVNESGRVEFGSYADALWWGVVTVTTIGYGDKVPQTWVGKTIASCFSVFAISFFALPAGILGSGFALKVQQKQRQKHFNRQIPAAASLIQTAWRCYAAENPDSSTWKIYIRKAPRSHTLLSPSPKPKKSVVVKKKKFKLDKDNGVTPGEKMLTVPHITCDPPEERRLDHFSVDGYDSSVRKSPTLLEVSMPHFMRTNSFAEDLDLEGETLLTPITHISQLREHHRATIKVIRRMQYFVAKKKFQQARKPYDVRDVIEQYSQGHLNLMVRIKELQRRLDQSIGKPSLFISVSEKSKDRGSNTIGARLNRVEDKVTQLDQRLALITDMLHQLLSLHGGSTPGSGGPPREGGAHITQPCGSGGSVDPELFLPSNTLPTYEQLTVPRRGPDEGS
Summary of the method: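 Read-out: Percent current increase versus pre-compound level | Assay system: CHO cells carrying KCNQ1 | Measured by: Automated perforated-patch electrophysiology | Medium: External bath solution at pH 7.4 | Dosing: One dose, 10 µM final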

Structure (SMILES) | outcome
COC(=O)c1c(NC(=O)CC2SC(N)=NC2=O)sc2c1CCC(C)C2 (stereo not given) | inactive
Cc1ccc2cc(/C=N/NC(=O)CN3CCCCC3)c(Cl)nc2c1 | inactive
Cc1cc(/C=C2\C(=N)N3N=C(C(C)C)SC3=NC2=O)c(C)n1Cc1ccccc1 | inactive
CSCC(C)N1CCC(n2nccc2NC(=O)CCOc2ccccc2)CC1 (stereo not given) | inactive
CCOc1cccc2sc(NC(=O)c3ccc(Br)s3)nc12 | inactive
CNCC/C=C1/c2ccccc2CSc2ccccc21 | inactive
CCCc1cc(=O)[nH]c(SCC(=O)Nc2ccc(Br)cc2Br)n1 | inactive
O=C(NC(=S)Nc1cccc(Cl)c1)c1cncc(Br)c1 | inactive
CCC(C)NC(=O)Cn1c(-c2ccccc2)cc(C(C)=O)c1C (stereo not given) | inactive
COc1cccc(-c2nc(=S)c3c(o2)CCCC3)c1 | inactive
CN(C)CCCN(C(=O)CCOc1ccccc1)c1nc2c(F)cccc2s1 | inactive
CCc1ccc(NC(=O)C(=O)NNC(=O)c2cccc(OC)c2)cc1 | inactive
CCNc1nc(NCC)nc(C(=O)OCCO)n1 | inactive
COc1ccccc1C(=O)NNC(=O)C(=O)Nc1ccc(C)c(Cl)c1 | inactive
Cc1cc(Cl)ccc1OCC(=O)N/N=C1\CC2C=CCC12 (stereo not given) | inactive
Nc1ccc(C2(c3ccc(N)cc3)OC(=O)c3ccccc32)cc1 | inactive
O=C(NC(=S)N1CCN(Cc2ccc3c(c2)OCO3)CC1)c1ccc(Cl)cc1 | inactive
O=C1C(=O)N(CCCc2ccccc2)c2ccccc21 | inactive
Cc1ccc(NC(=O)Nc2ccc3c(c2)CCC3)cc1 | inactive
O=C(Nc1nnc(-c2ccc3c(c2)CCCC3)o1)c1ccc(Cl)cc1Cl | inactive

Structure (SMILES) | outcome
COc1ccc(-c2csc(N(CCCN(C)C)C(=O)c3ccccc3C)n2)cc1 | inactive
Cc1cccc(OCc2n[nH]c(=S)n2C2CCCCC2)c1 | inactive
Nc1nc(N)c2sc3nc4c(cc3c2n1)CCC4 | inactive
Cc1cc(C=NCCO)c(C)n1-c1cc(Cl)ccc1Cl | inactive
Cc1cc(C(=O)CSc2nnc(N)s2)c(C)n1C1CC1 | inactive
O=C(COc1ccccc1Cl)NC(=S)N1CCc2ccccc21 | inactive
Cc1ccc2cccnc2c1NC(=S)NC(=O)c1ccccc1 | inactive
CCC1Oc2ccc(C)cc2N(CC(=O)N(Cc2ccc(C)o2)C2CC(C)(C)NC(C)(C)C2)C1=O (stereo not given) | inactive
COc1ccccc1C(=O)NNC(=O)C(=O)NC(C)C | inactive
COc1cccc(NC(=S)N/N=C2/CCCCc3ccccc32)c1 | inactive
O=C(NC(=S)Nc1cccnc1)c1cc2ccccc2o1 | inactive
O=C1CCC/C(=N\NC(=O)c2ccc(COc3cccc4cccnc34)cc2)C1 | inactive
Cc1ccccc1NC(=S)NNC(=O)c1csc2c1CCC(C)C2 (stereo not given) | inactive
CN1CCN(c2ccc(S(=O)(=O)N3CCCCC3)cc2NC(=O)COc2cccc(Cl)c2)CC1 | inactive
CCCC(=O)n1nc(-c2ccc(C)cc2)nc1NCc1ccco1 | inactive
COc1ccc(C(=O)CC(=O)C(=O)Nc2ccc(C)c(Cl)c2)cc1 | inactive
O=C(NC(=S)Nc1ccc(N2CCCCC2)c(Cl)c1)c1cccs1 | inactive
CCCn1c(SCC(=O)Nc2ccccc2C(=O)OC)nc2c1c(=O)n(C)c(=O)n2C | inactive
COc1ccc(CCN(C)C(=O)CSc2nnc(-c3ccco3)o2)cc1OC | inactive
Cc1c(-c2nc(-c3ccncc3)no2)cccc1[N+](=O)[O-] | inactive
